From ChEMBL document CHEMBL5150070, “Tricyclic SpiroLactams Kill Mycobacteria In Vitro and In Vivo by Inhibiting Type II NADH Dehydrogenases” (J Med Chem, 2022)
Converted amounts (≈) assume the structure as drawn. The source made the active and inactive calls. The calls are words filed in the database; no cut-off is given here.

Key:
[1] = test system: Mycobacteroides abscessus; assay: Antibiotic activity against Mycobacterium abscessus CIP104536, Smooth variant assessed as reduction in bacterial cell growth by measuring resazurin reduction incubated for 6 days by fluorescence microplate based assay; assay type: functional; conditions: 144 h, time 6 day
[2] = test system: Mycobacterium tuberculosis; assay: Inhibition of Ndh2 in Mycobacterium tuberculosis assessed as decrease in ATP concentration measured after 24 hrs; conditions: DDE = dose-dependent effect
Summary of the method: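 Log-phase H37Rv diluted to OD600 0.01 in complete 7H9 and exposed in 96-well plates to compound added from a 100× DMSO stock, at 37°C. ATP measured with BacTiter-Glo luminescence after 4 and 24 h; three independent experiments.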

[3] = Toxicity in noninfected zebrafish larvae assessed as larval development; parameters: species or system Danio rerio; conditions: in vivo
Mycobacterium marinum [4] = assay: Antibiotic activity against Mycobacterium marinum M strain assessed as reduction in bacterial cell growth by measuring resazurin reduction incubated for 6 days by fluorescence microplate based assay; assay type: functional; conditions: 144 h, time 6 day
Mycobacterium marinum [5] = assay: In vivo antimycobacterial efficacy in Mycobacterium marinum expressing Wasabi infected zebrafish larvae assessed as prolongation of survival treated for 4 days after 1 day post infection; assay type: functional, organism-based; conditions: dose 0.3-1.2 µM, time 4.0 day, DDE = dose-dependent effect
Summary of the method: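 Golden mutant or Tg(mpeg1:mCherry) zebrafish embryos were dechorionated and anaesthetised in 0.016% tricaine. At 30 hpf, 2–3 nL containing about 200–250 cfu of Wasabi-expressing M. marinum M (pTEC15) was injected into the caudal vein. The inoculum was confirmed by plating on 7H10. Embryos were kept in E3 at 28.5 °C, 12 per well, to follow infection and survival.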

Klebsiella pneumoniae = assay: Antibiotic activity against Klebsiella pneumoniae LMG 2095 assessed as reduction in bacterial cell growth by measuring resazurin reduction incubated for 6 days by fluorescence microplate based assay; assay type: functional; conditions: LMG 2095, 144 h, time 6 day
[6] = test system: Mycobacterium tuberculosis; assay: Inhibition of Ndh2 in Mycobacterium tuberculosis assessed as increase in NADH/NAD+ ratio at 600 nM measured after 24 hrs
Summary of the method: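 Mid-log H37Rv diluted to OD600 0.3 and exposed to compound at 37°C for 2 and 24 h. Pellets extracted in 0.2 M HCl (NAD⁺) or 0.2 M NaOH (NADH), bead-milled, heated 55°C 10 min, neutralised. NAD/NADH-Glo luminescence read against an NADH standard curve, corrected for OD600. Three independent experiments, duplicate technical replicates.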

Bacillus subtilis = assay: Antibiotic activity against Bacillus subtilis ATCC6633 assessed as reduction in bacterial cell growth by measuring resazurin reduction incubated for 6 days by fluorescence microplate based assay; assay type: functional; conditions: ATCC6633, 144 h, time 6 day

In the case of CC(C)[C@H]1CO[C@]23CCN(Cc4ccc(C(F)(F)F)cc4)C[C@H]2CCC(=O)N13, the MIC [1] is reported as 5 µM (≈ 1.98 µg/mL), the inhibition [2] is reported as “Dde” and the Activity [3] is reported as “Non-Toxic”. For the same compound, the MIC (Mycobacterium marinum [4]) was 0.19 µM (≈ 0.0753 µg/mL), the Activity (Mycobacterium marinum [5]) was “Dde” and the MIC (Klebsiella pneumoniae) was greater than 100 µM. The inhibition [6] was “Active” and the MIC (Bacillus subtilis) was greater than 100 µM.
